Active and inactive are the calls of the source. No cut-off for these calls is given here.
How the values were obtained:
[1] = biological target: hERG (KCNH2) (Homo sapiens, UniProt Q12809); experiment: Binding affinity to human ERG assessed as inhibition of ligand binding at 10 uM relative to control
[2] = tested on: HEK293; experiment: Effect on cAMP levels in HEK293 cells at 0.1 nM to 10000 nM incubated for 15 mins by Glosensor cAMP assay; type: functional, cell-based; details: Homo sapiens, dose nM 0.1-10000, time […]
In short: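 HEK293 cells were transiently co-transfected with human GPR52 and the 22F Glosensor cAMP reporter. After 18 h they were seeded on poly-L-lysine, then equilibrated 2 h at room temperature in the dark in 1% Glosensor reagent/HBSS/20 mM HEPES. Cells were treated 15 min with a twelve-point series, and luminescence was read.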

[3] = AUC (0 to infinity) in Sprague-Dawley rat at 20 mg/kg, po mesured up to 24 hrs; type: ADME, organism-based; parameters: route oral, dose 20 mg/kg, time <=24; details: in vivo
In short: (§1)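 Male Sprague-Dawley rats (200–250 g, n = 3/group), dosed IV 10 mg/kg or PO 20 mg/kg in 10% DMSO/90% HP-β-CD. Jugular blood into K2EDTA at 0.08 (IV only), 0.25, 0.5, 1, 2, 4, 8, 24 h; plasma by centrifugation at 4 °C, stored −20 °C. Non-compartmental analysis; Cmax read from profile, AUC by linear trapezoidal rule extrapolated to infinity; mean ± SEM.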

[4] = AUC (0 to infinity) in Sprague-Dawley rat at 10 mg/kg, iv mesured up to 24 hrs; type: ADME, organism-based; parameters: route intravenous, dose 10 mg/kg, time <=24; details: in vivo; in short: as §1
[5] = Cmax in Sprague-Dawley rat at 20 mg/kg, po mesured up to 24 hrs; type: ADME, organism-based; parameters: route oral, dose 20 mg/kg, time <=24; details: in vivo; in short: as §1
[6] = Cmax in Sprague-Dawley rat at 10 mg/kg, iv mesured up to 24 hrs; type: ADME, organism-based; parameters: route intravenous, dose 10 mg/kg, time <=24; details: in vivo; in short: as §1
[7] = Clearance in Sprague-Dawley rat at 10 mg/kg, iv mesured up to 24 hrs; type: ADME, organism-based; details: in vivo; in short: as §1
[8] = Volume of distribution at steady state in Sprague-Dawley rat at 20 mg/kg, po mesured up to 24 hrs; type: ADME, organism-based; details: in vivo
[9] = Volume of distribution at steady state in Sprague-Dawley rat at 10 mg/kg, iv mesured up to 24 hrs; type: ADME, organism-based; details: in vivo
In short: (§2)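 Male Sprague Dawley rats, 200–250 g, n = 3 per group, were dosed at 10 mg/kg IV or 20 mg/kg PO in 10% DMSO/90% HP-β-CD. Jugular plasma was sampled from 0.08 (IV) or 0.25 (PO) to 24 h. Non-compartmental analysis gave t1/2 = 0.693/λ, AUC by linear trapezoid extrapolated to infinity, Vss after IV, and absolute F. Mean ± SEM.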

[10] = Oral bioavailability in Sprague-Dawley rat at 20 mg/kg mesured up to 24 hrs; type: ADME, organism-based; details: in vivo; in short: as §2
[11] = Drug level in Sprague-Dawley rat brain at 10 mg/kg, iv after 1 hr; type: ADME, organism-based; details: read-out: Drug uptake
In short: (§3)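 Male Sprague Dawley rats, 200–250 g, n = 3, were given a single 10 mg/kg IV dose in 10% DMSO/90% HP-β-CD vehicle. Brain and jugular-vein plasma (K₂EDTA, centrifuged at 4 °C) were collected 0.25 and 1 h post-dose and stored at −20 °C. Drug concentration was measured in each and the brain/plasma ratio derived. Values are mean ± SEM of biological triplicates.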

[12] = Drug level in Sprague-Dawley rat plasma at 10 mg/kg, iv after 1 hr; type: ADME, organism-based; in short: as §3
[13] = Ratio of drug level in brain to plasma of Sprague-Dawley rat at 10 mg/kg, iv after 1 hr; type: ADME, organism-based; in short: as §3
[14] = tested on: Mus musculus; experiment: Antipsychotic-like activity in C57/BL6 mouse assessed as reduction in amphetamine-evoked hyperactivity by measuring horizontal activity at 0.3 to 10 mg/kg, ip dosed 30 mins before amphetamine challenge and measured for 90 mins; type: functional, organism-based; details: dose mg/kg 0.3-10, time […]
In short: (§4)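 Naïve male C57/BL6 mice (24–31 g, ~60 days), handled and habituated to activity monitors beforehand; n = 12/dose (11 at 1 mg/kg after outlier exclusion). Vehicle or 0.3, 1, 3, 10 mg/kg IP, then automated horizontal activity monitored 30 min; amphetamine 3 mg/kg IP followed, with monitoring for 90 min. One-way ANOVA with Dunnett's comparisons vs vehicle; mean ± SEM; blinded dosing.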

[15] = tested on: Mus musculus; experiment: Antipsychotic-like activity in C57/BL6 mouse assessed as reduction in horizontal activity at 3 to 10 mg/kg, ip measured after 30 mins; type: functional, organism-based; details: dose mg/kg 3-10, time 30.0 min; in short: as §4
[16] = biological target: 5-hydroxytryptamine receptor 2C (Homo sapiens) (UniProt P28335); experiment: Binding affinity to 5-HT2C (unknown origin) assessed as inhibition of ligand binding at 10 uM relative to control
Sequence of 5-hydroxytryptamine receptor 2C (Homo sapiens) (P28335 whole entry): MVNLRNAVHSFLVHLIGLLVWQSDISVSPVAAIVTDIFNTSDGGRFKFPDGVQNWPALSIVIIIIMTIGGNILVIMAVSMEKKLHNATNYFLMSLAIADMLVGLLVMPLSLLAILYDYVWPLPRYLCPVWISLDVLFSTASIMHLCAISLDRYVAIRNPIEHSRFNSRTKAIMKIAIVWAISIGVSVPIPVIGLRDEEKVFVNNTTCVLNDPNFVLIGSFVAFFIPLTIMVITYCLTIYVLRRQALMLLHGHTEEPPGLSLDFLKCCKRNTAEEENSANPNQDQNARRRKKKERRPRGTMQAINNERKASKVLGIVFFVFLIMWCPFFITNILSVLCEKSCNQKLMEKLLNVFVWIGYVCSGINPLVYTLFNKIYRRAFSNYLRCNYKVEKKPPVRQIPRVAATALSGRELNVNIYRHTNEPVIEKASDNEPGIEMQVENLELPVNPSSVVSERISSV

[17] = species: Homo sapiens; experiment: Binding affinity to GABAA receptor (unknown origin) assessed as inhibition of ligand binding at 10 uM relative to control
[18] = biological target: 5-hydroxytryptamine receptor 1A (Homo sapiens, UniProt P08908); experiment: Binding affinity to 5-HT1A (unknown origin) assessed as inhibition of ligand binding
[19] = biological target: 5-hydroxytryptamine receptor 1B (Homo sapiens, UniProt P28222); experiment: Binding affinity to 5-HT1B (unknown origin) assessed as inhibition of ligand binding
[20] = biological target: 5-hydroxytryptamine receptor 1D (Homo sapiens, UniProt P28221); experiment: Binding affinity to 5-HT1D (unknown origin) assessed as inhibition of ligand binding
Sequence of 5-hydroxytryptamine receptor 1D (P28221 whole entry): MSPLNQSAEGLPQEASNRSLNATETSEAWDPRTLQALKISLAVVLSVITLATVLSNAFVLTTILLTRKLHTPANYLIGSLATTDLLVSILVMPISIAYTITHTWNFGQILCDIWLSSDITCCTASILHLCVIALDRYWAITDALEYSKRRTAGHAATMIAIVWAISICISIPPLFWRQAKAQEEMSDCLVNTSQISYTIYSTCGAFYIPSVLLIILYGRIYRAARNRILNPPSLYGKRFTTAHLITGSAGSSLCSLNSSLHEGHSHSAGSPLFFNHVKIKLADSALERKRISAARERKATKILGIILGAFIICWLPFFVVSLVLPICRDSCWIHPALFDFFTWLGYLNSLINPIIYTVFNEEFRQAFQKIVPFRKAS

[21] = biological target: 5-hydroxytryptamine receptor 1E (Homo sapiens, UniProt P28566); experiment: Binding affinity to 5-HT1E (unknown origin) assessed as inhibition of ligand binding
[22] = biological target: 5-hydroxytryptamine receptor 2A (Homo sapiens, UniProt P28223); experiment: Binding affinity to 5-HT2A (unknown origin) assessed as inhibition of ligand binding
Sequence of 5-hydroxytryptamine receptor 2A (P28223 whole entry): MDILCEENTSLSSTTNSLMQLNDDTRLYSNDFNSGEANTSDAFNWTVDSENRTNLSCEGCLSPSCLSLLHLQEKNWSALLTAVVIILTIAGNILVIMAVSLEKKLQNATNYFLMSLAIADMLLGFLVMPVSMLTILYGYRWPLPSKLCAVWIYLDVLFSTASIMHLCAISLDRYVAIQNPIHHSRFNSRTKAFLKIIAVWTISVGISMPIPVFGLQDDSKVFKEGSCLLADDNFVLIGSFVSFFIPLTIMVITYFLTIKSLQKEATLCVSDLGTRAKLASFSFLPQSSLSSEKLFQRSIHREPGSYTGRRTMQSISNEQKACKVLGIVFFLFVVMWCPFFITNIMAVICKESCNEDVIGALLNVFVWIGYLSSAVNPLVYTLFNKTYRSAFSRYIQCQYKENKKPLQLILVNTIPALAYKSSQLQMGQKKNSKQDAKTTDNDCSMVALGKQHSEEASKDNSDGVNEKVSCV

[23] = biological target: 5-hydroxytryptamine receptor 2B (Homo sapiens, UniProt P41595); experiment: Binding affinity to 5-HT2B (unknown origin) assessed as inhibition of ligand binding
[24] = biological target: 5-hydroxytryptamine receptor 3A (Homo sapiens, UniProt P46098); experiment: Binding affinity to 5-HT3 (unknown origin) assessed as inhibition of ligand binding
Sequence of 5-hydroxytryptamine receptor 3A (P46098 whole entry): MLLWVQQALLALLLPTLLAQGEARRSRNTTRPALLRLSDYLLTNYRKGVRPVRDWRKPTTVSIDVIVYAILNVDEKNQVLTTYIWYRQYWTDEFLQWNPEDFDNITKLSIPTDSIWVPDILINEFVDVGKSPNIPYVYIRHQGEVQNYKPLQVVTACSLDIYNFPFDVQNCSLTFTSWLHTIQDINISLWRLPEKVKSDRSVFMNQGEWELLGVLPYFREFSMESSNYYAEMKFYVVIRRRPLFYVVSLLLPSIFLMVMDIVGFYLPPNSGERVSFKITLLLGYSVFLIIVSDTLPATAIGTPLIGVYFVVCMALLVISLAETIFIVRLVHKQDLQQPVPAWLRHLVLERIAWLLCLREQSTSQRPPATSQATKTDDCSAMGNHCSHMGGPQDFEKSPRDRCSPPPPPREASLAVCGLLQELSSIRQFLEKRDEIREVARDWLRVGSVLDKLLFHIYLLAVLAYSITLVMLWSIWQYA

[25] = biological target: 5-hydroxytryptamine receptor 5A (Homo sapiens, UniProt P47898); experiment: Binding affinity to 5-HT5A (unknown origin) assessed as inhibition of ligand binding
Sequence of 5-hydroxytryptamine receptor 5A (P47898 whole entry): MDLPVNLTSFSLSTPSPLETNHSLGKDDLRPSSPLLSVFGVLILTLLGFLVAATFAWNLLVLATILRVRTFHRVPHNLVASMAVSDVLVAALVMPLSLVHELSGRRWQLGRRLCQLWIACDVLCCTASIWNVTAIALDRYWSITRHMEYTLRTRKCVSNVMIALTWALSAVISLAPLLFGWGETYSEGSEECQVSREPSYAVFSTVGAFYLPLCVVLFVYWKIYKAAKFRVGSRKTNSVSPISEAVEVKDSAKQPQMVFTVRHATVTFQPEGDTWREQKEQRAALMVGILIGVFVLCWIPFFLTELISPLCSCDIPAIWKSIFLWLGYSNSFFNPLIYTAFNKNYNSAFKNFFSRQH

[26] = biological target: 5-hydroxytryptamine receptor 6 (Homo sapiens, UniProt P50406); experiment: Binding affinity to 5-HT6 (unknown origin) assessed as inhibition of ligand binding
[27] = biological target: 5-hydroxytryptamine receptor 7 (Homo sapiens, UniProt P34969); experiment: Binding affinity to 5-HT7A (unknown origin) assessed as inhibition of ligand binding
Sequence of 5-hydroxytryptamine receptor 7 (P34969 whole entry): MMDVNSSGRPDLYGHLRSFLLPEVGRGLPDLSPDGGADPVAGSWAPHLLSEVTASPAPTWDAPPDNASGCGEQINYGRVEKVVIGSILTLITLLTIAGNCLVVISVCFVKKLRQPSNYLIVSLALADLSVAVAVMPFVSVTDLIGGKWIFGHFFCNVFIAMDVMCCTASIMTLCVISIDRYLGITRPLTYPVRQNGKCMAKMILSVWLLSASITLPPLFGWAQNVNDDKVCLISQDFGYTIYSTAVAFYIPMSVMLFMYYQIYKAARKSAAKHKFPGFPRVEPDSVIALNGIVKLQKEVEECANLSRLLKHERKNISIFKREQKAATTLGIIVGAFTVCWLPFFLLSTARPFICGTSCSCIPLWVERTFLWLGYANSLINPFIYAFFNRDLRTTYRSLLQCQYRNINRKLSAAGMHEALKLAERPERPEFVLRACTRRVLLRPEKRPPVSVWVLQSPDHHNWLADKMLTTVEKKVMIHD

[28] = biological target: Alpha-1A adrenergic receptor (Homo sapiens, UniProt P35348); experiment: Binding affinity to alpha1A receptor (unknown origin) assessed as inhibition of ligand binding
[29] = biological target: Alpha-1B adrenergic receptor (Homo sapiens, UniProt P35368); experiment: Binding affinity to alpha1B receptor (unknown origin) assessed as inhibition of ligand binding
[30] = biological target: Alpha-2A adrenergic receptor (Homo sapiens, UniProt P08913); experiment: Binding affinity to alpha2A receptor (unknown origin) assessed as inhibition of ligand binding
[31] = biological target: Beta-1 adrenergic receptor (Homo sapiens, UniProt P08588); experiment: Binding affinity to beta1 adrenergic receptor (unknown origin) assessed as inhibition of ligand binding
[32] = biological target: Beta-2 adrenergic receptor (Homo sapiens, UniProt P07550); experiment: Binding affinity to beta2 adrenergic receptor (unknown origin) assessed as inhibition of ligand binding
[33] = biological target: D(1A) dopamine receptor (Homo sapiens, UniProt P21728); experiment: Binding affinity to DRD1 (unknown origin) assessed as inhibition of ligand binding
Sequence of D(1A) dopamine receptor (P21728 whole entry): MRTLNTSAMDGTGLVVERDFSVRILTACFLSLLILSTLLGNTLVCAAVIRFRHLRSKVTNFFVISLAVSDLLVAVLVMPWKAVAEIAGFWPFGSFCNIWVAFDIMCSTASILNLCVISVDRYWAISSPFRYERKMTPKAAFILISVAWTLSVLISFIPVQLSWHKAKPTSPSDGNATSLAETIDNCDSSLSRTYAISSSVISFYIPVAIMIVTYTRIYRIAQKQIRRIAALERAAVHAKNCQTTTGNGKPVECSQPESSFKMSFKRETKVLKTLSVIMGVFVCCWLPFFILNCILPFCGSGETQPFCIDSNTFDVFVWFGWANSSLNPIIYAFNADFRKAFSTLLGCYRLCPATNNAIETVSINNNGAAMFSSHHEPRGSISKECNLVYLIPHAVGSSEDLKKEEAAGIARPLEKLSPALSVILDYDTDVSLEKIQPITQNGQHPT

[34] = biological target: D(2) dopamine receptor (Homo sapiens, UniProt P14416); experiment: Binding affinity to DRD2 (unknown origin) assessed as inhibition of ligand binding
[35] = biological target: D(3) dopamine receptor (Homo sapiens, UniProt P35462); experiment: Binding affinity to DRD3 (unknown origin) assessed as inhibition of ligand binding
Sequence of D(3) dopamine receptor (P35462 whole entry): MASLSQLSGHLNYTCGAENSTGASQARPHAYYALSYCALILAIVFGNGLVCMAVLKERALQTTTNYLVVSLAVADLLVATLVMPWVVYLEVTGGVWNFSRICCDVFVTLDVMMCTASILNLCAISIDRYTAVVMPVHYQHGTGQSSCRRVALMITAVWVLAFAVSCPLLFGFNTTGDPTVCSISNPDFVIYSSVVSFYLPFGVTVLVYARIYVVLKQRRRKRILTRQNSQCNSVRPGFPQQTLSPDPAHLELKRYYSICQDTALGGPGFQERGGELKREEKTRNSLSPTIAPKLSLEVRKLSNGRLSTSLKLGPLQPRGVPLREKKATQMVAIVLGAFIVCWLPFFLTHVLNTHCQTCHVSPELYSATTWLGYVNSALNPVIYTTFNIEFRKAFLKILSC

[36] = biological target: D(4) dopamine receptor (Homo sapiens, UniProt P21917); experiment: Binding affinity to DRD4 (unknown origin) assessed as inhibition of ligand binding
[37] = biological target: D(1B) dopamine receptor (Homo sapiens, UniProt P21918); experiment: Binding affinity to DRD5 (unknown origin) assessed as inhibition of ligand binding
[38] = biological target: Sodium-dependent dopamine transporter (Homo sapiens, UniProt Q01959); experiment: Binding affinity to DAT (unknown origin) assessed as inhibition of ligand binding
[39] = Binding affinity to GABAA receptor (unknown origin) assessed as inhibition of ligand binding; parameters: species or system Homo sapiens
[40] = biological target: Histamine H1 receptor (Homo sapiens, UniProt P35367); experiment: Binding affinity to HRH1 (unknown origin) assessed as inhibition of ligand binding
Sequence of Histamine H1 receptor (P35367 whole entry): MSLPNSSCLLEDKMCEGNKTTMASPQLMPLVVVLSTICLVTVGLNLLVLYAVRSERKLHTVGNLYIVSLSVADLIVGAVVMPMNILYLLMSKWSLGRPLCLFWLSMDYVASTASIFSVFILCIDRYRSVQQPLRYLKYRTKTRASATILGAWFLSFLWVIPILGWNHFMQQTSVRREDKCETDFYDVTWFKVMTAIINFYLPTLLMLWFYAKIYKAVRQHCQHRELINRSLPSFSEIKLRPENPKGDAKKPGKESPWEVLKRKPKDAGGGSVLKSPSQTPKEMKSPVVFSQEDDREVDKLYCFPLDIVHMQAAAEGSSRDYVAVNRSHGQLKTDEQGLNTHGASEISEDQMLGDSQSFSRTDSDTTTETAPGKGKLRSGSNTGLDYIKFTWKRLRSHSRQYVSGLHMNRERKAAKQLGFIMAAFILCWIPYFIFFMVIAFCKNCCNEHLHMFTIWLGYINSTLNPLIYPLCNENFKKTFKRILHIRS

[41] = biological target: Histamine H2 receptor (Homo sapiens, UniProt P25021); experiment: Binding affinity to HRH2 (unknown origin) assessed as inhibition of ligand binding
Sequence of Histamine H2 receptor (P25021 whole entry): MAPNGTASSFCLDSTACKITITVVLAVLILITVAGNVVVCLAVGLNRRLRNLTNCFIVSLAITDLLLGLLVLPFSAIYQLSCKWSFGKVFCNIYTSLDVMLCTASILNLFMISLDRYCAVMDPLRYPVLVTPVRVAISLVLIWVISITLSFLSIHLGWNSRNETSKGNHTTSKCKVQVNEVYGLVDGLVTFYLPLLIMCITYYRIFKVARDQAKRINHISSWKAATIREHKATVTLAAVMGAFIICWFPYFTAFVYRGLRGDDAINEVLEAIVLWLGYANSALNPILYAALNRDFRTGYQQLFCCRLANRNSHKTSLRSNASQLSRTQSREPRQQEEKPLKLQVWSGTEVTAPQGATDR

[42] = biological target: Kappa-type opioid receptor (Homo sapiens, UniProt P41145); experiment: Binding affinity to KOR (unknown origin) assessed as inhibition of ligand binding
[43] = biological target: Muscarinic acetylcholine receptor M1 (Homo sapiens, UniProt P11229); experiment: Binding affinity to M1 receptor (unknown origin) assessed as inhibition of ligand binding
[44] = biological target: Muscarinic acetylcholine receptor M2 (Homo sapiens, UniProt P08172); experiment: Binding affinity to M2 receptor (unknown origin) assessed as inhibition of ligand binding
[45] = biological target: Muscarinic acetylcholine receptor M3 (Homo sapiens, UniProt P20309); experiment: Binding affinity to M3 receptor (unknown origin) assessed as inhibition of ligand binding
[46] = biological target: Muscarinic acetylcholine receptor M4 (Homo sapiens, UniProt P08173); experiment: Binding affinity to M4 receptor (unknown origin) assessed as inhibition of ligand binding
Sequence of Muscarinic acetylcholine receptor M4 (P08173 whole entry): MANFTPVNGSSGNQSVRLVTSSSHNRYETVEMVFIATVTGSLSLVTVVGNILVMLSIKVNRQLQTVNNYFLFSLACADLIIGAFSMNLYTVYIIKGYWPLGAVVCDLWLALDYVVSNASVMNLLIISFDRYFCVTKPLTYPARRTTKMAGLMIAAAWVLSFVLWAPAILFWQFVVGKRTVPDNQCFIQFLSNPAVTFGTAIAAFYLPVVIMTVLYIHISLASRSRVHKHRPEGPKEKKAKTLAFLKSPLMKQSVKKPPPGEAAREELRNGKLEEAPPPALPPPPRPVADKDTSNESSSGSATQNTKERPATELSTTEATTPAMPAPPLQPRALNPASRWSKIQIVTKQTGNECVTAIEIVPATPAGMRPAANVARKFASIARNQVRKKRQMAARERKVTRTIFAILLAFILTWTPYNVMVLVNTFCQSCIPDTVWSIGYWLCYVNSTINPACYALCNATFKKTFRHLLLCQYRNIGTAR

[47] = biological target: Muscarinic acetylcholine receptor M5 (Homo sapiens, UniProt P08912); experiment: Binding affinity to M5 receptor (unknown origin) assessed as inhibition of ligand binding
[48] = biological target: Mu-type opioid receptor (Homo sapiens, UniProt P35372); experiment: Binding affinity to MOR (unknown origin) assessed as inhibition of ligand binding
[49] = biological target: Voltage-gated inwardly rectifying potassium channel KCNH2 (Homo sapiens, UniProt Q12809); experiment: Binding affinity to human ERG assessed as inhibition of ligand binding

## O=C(NCCO)c1cccc2c1CCN2c1cc(Cc2cc(F)cc(C(F)(F)F)c2)ncn1
[1]
  inhibition at 10 µM: 11%
[2]
  Activity: inactive
[3]
  AUC: 13749 ng·h/mL
[4]
  AUC: 9030 ng·h/mL
[5]
  Cmax: 3407 ng/mL
[6]
  Cmax: 6726 ng/mL
[7]
  CL: 18.3 mL/min/kg
[8]
  Vdss: 5.5 L/kg
[9]
  Vdss: 1.5 L/kg
[10]
  bioavailability: 76%
[11]
  concentration at 1 h: 1010 ng/g
[12]
  concentration at 1 h: 2590 ng/g
[13]
  BPR: 0.39
[14]
  Activity: Dose-dependent effect
[15]
  Activity: Active
[16]
  inhibition: 52.6%
[17]
  inhibition: 5.98%
[18]
  Ki: Not Active
[19]
  Ki: Not Active
[20]
  Ki: Not Active
[21]
  Ki: Not Active
[22]
  Ki: Not Active
[23]
  Ki: Not Active
[24]
  Ki: Not Active
[25]
  Ki: Not Active
[26]
  Ki: Not Active
[27]
  Ki: Not Active
[28]
  Ki: Not Active
[29]
  Ki: Not Active
[30]
  Ki: Not Active
[31]
  Ki: Not Active
[32]
  Ki: Not Active
[33]
  Ki: Not Active
[34]
  Ki: Not Active
[35]
  Ki: Not Active
[36]
  Ki: Not Active
[37]
  Ki: Not Active
[38]
  Ki: Not Active
[39]
  Ki: Not Active
[40]
  Ki: Not Active
[41]
  Ki: Not Active
[42]
  Ki: Not Active
[43]
  Ki: Not Active
[44]
  Ki: Not Active
[45]
  Ki: Not Active
[46]
  Ki: Not Active
[47]
  Ki: Not Active
[48]
  Ki: Not Active
[49]
  Ki: Not Active

Reference: ChEMBL document CHEMBL4699648, “Discovery of Potent and Brain-Penetrant GPR52 Agonist that Suppresses Psychostimulant Behavior” (J Med Chem, 2020)
